In ChEMBL document CHEMBL1131531, “cycloSal-2',3'-dideoxy-2',3'-didehydrothymidine monophosphate (cycloSal-d4TMP): synthesis and antiviral evaluation of a new d4TMP delivery system” (J Med Chem, 1998):

Assays:
[1] = Partition coefficient was measured.; type: ADME; conditions: octanol/water
How it was run: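 Compound dissolved in 1-octanol and mixed with equal volume of phosphate buffer (10 mmol, pH 6.8). Vortexed 10 min, phases separated by centrifugation. Each phase analysed by reversed-phase HPLC (UV 265 nm). Pa taken as the quotient of peak areas.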

[2] = Half-life period was measured in 30 mM TRIS buffer at pH 6.9 at 37 degree C; type: ADME
[3] = Half-life period was measured in 30 mM sodium borate buffer at pH 8.9 at 37 degree C; type: ADME
[4] = Half-life period was measured in 30 mM sodium phosphate buffer at pH 7.3 at 37 degree C; type: ADME
[5] = Half-life period was measured in RPMI-1640 culture medium at 37 degree C with 10% heat-inactivated fetal calf serum..; type: ADME; conditions: cattle
[6] = Half-life period was measured in RPMI-1640 culture medium at 37 degree C without FCS.; type: ADME; conditions: RPMI-1640 culture medium without FCS
[7] = test system: CCRF-CEM; test: (§1) Antiviral activity was measured on HIV-2 in mutant thymidine kinase-deficient CEM/TK- cells; type: functional, cell-based; conditions: Homo sapiens
[8] = test system: CCRF-CEM; test: Antiviral activity was measured on HIV-2 in mutant thymidine kinase-deficient CEM/TK- cells for R configuration; type: functional, cell-based; conditions: Homo sapiens
[9] = test system: CCRF-CEM; test: Antiviral activity was measured on HIV-2 in mutant thymidine kinase-deficient CEM/TK- cells for S configuration; type: functional, cell-based; conditions: Homo sapiens
[10] = test system: CCRF-CEM; test: The cytotoxicity was measured on wild type CEM/O cells for R configuration; type: functional; conditions: Homo sapiens
[11] = test system: CCRF-CEM; test: The cytotoxicity was measured on wild type CEM/O cells for S configuration; type: functional; conditions: Homo sapiens
[12] = test system: CCRF-CEM; test: The cytotoxicity was measured on wild type CEM/O cells.; type: functional; conditions: Homo sapiens
[13] = test system: CCRF-CEM; test: Antiviral activity was measured on HIV-1 in wild-type CEM/O cells; type: functional, cell-based, Homo sapiens
[14] = test system: CCRF-CEM; test: Antiviral activity was measured on HIV-1 in wild-type CEM/O cells for R configuration; type: functional, cell-based; conditions: Homo sapiens
[15] = test system: CCRF-CEM; test: Antiviral activity was measured on HIV-1 in wild-type CEM/O cells for S configuration; type: functional, cell-based; conditions: Homo sapiens
[16] = test system: CCRF-CEM; test: Antiviral activity was measured on HIV-2 in wild-type CEM/O cells; type: functional, cell-based, Homo sapiens
[17] = test system: CCRF-CEM; test: Antiviral activity was measured on HIV-2 in wild-type CEM/O cells for R configuration; type: functional, cell-based; conditions: Homo sapiens
[18] = test system: CCRF-CEM; test: Antiviral activity was measured on HIV-2 in wild-type CEM/O cells for S configuration; type: functional, cell-based; conditions: Homo sapiens
[19] = test system: CCRF-CEM; test: as §1; type: functional, cell-based; conditions: Homo sapiens; remark: listed apart in the source
How it was run: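 CEM/O or TK-deficient CEM/TK- cells at 4 × 10⁵ cells/mL infected with HIV-1 (HTLV-IIIB) or HIV-2 (LAV 2) at ~100 CCID50/mL. Infected suspension mixed 1:1 with serial compound dilutions. Giant cell formation scored microscopically after 4 days.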

[20] = test system: MT4; test: Antiviral activity was measured on HIV-1 in MT-4 cells; type: functional, cell-based; conditions: Homo sapiens
[21] = test system: MT4; test: Antiviral activity was measured on HIV-2 in MT-4 cells; type: functional, cell-based; conditions: Homo sapiens
[22] = test system: MT4; test: Antiviral activity was measured on HIV-1 in MT-4 cells for R configuration; type: functional, cell-based; conditions: Homo sapiens
[23] = test system: MT4; test: Antiviral activity was measured on HIV-2 in MT-4 cells for R configuration; type: functional, cell-based; conditions: Homo sapiens
[24] = test system: CCRF-CEM; test: The cytotoxicity was measured on wild type CEM/O cells; type: functional; conditions: Homo sapiens

SMILES: COc1cccc2c1OP(=O)(OCC1C=CC(n3cc(C)c(=O)[nH]c3=O)O1)OC2 (stereo unspecified)
- Pa [1]: 1.4
- half-life [2]: 570 min
- half-life [3]: 24 min
- half-life [4]: 84 min
- half-life [5]: 120 min
- half-life [6]: 192 min
- EC50 [7]: 170 nM
- EC50 [8]: 120 nM
- EC50 [9]: 9.67 µM
- CC50 [10]: 38 µM
- CC50 [11]: 84 µM
- CC50 [12]: 35 µM
- EC50 ([13]; Homo sapiens, CCRF-CEM): 170 nM
- EC50 [14]: 140 nM
- EC50 [15]: 470 nM
- EC50 ([16]; Homo sapiens, CCRF-CEM): 420 nM
- EC50 [17]: 170 nM
- EC50 [18]: 1030 nM

SMILES: Cc1cn(C2C=CC(COP3(=O)OCc4cc(Cl)ccc4O3)O2)c(=O)[nH]c1=O (stereo unspecified)
- Pa [1]: 7.6
- CC50 [12]: 49 µM
- EC50 [19]: 2.67 µM
- EC50 ([16]; Homo sapiens, CCRF-CEM): 1400 nM
- EC50 [20]: 31 nM
- EC50 [21]: 38 nM

SMILES: Cc1cc(C)c2c(c1)COP(=O)(OCC1C=CC(n3cc(C)c(=O)[nH]c3=O)O1)O2 (stereo unspecified)
- Pa [1]: 15.3

SMILES: Cc1ccc2c(c1)COP(=O)(OC[C@@H]1C=C[C@H](n3cc(C)c(=O)[nH]c3=O)O1)O2 (stereo partly specified)
- Pa [1]: 5.4

SMILES: Cc1cn([C@H]2C[C@H](N=[N+]=[N-])[C@@H](CO)O2)c(=O)[nH]c1=O [ZIDOVUDINE]
- EC50 [7]: > 100000 nM
- CC50 [12]: > 100 µM
- EC50 ([13]; Homo sapiens, CCRF-CEM): 7 nM

SMILES: OCc1ccccc1O [SALICYL ALCOHOL]
- CC50 [12]: > 250 µM
- EC50 ([13]; Homo sapiens, CCRF-CEM): > 250000 nM
- EC50 ([16]; Homo sapiens, CCRF-CEM): > 250000 nM

SMILES: Cc1cccc2c1OP(=O)(OC[C@@H]1C=C[C@H](n3cc(C)c(=O)[nH]c3=O)O1)OC2 (stereo partly specified)
- Pa [1]: 5.1
- half-life [2]: 4110 min
- half-life [3]: 90 min
- half-life [4]: 612 min
- half-life [5]: 546 min
- half-life [6]: 960 min
- EC50 [7]: 93 nM
- EC50 [8]: 63 nM
- EC50 [9]: 0.7 µM
- CC50 [10]: 11 µM
- CC50 [11]: 76 µM
- CC50 [12]: 21 µM
- EC50 ([13]; Homo sapiens, CCRF-CEM): 87 nM
- EC50 [14]: 80 nM
- EC50 [15]: 420 nM
- EC50 ([16]; Homo sapiens, CCRF-CEM): 120 nM
- EC50 [17]: 67 nM
- EC50 [18]: 1100 nM
- EC50 [20]: 28 nM
- EC50 [22]: 12 nM
- EC50 [21]: 33 nM
- EC50 [23]: 11 nM

SMILES: Cc1cccc(CO)c1O
- CC50 [12]: > 250 µM
- EC50 ([13]; Homo sapiens, CCRF-CEM): > 250000 nM
- EC50 ([16]; Homo sapiens, CCRF-CEM): > 250000 nM

SMILES: Cc1cn([C@H]2C=C[C@@H](COP3(=O)OCc4ccccc4O3)O2)c(=O)[nH]c1=O (stereo partly specified)
- Pa [1]: 1.9

SMILES: Cc1cn([C@H]2C=C[C@@H](COP3(=O)OCc4cc([N+](=O)[O-])ccc4O3)O2)c(=O)[nH]c1=O (stereo partly specified)
- Pa [1]: 1.5
- CC50 [12]: 75 µM
- EC50 ([13]; Homo sapiens, CCRF-CEM): 290 nM
- EC50 [19]: 40 µM
- EC50 ([16]; Homo sapiens, CCRF-CEM): 400 nM

SMILES: COc1ccc(O)c(CO)c1
- CC50 [12]: 158 µM
- EC50 ([13]; Homo sapiens, CCRF-CEM): > 250000 nM
- EC50 ([16]; Homo sapiens, CCRF-CEM): > 250000 nM

SMILES: COc1ccc2c(c1)COP(=O)(OC[C@@H]1C=C[C@H](n3cc(C)c(=O)[nH]c3=O)O1)O2 (stereo partly specified)
- Pa [1]: 2.3
- half-life [2]: 1700 min
- half-life [3]: 64.2 min
- half-life [4]: 432 min
- half-life [5]: 258 min
- half-life [6]: 432 min
- EC50 [7]: 800 nM
- CC50 [12]: 39 µM
- EC50 ([13]; Homo sapiens, CCRF-CEM): 180 nM
- EC50 ([16]; Homo sapiens, CCRF-CEM): 700 nM

SMILES: Cc1cn([C@H]2C=C[C@@H](CO)O2)c(=O)[nH]c1=O [STAVUDINE]
- Pa [1]: 0.15
- EC50 [7]: 15000 nM
- CC50 [12]: 56 µM
- EC50 ([13]; Homo sapiens, CCRF-CEM): 180 nM
- EC50 ([13]; ccrf-cem): 180 nM
- EC50 ([16]; Homo sapiens, CCRF-CEM): 260 nM
- EC50 ([16]; ccrf-cem): 260 nM
- EC50 [20]: 18 nM
- EC50 [21]: 22 nM
- CC50 [24]: 56 µM
